Results on one molecule are retold here after ChEMBL document CHEMBL4402563, “Preclinical Optimization of gp120 Entry Antagonists as anti-HIV-1 Agents with Improved Cytotoxicity and ADME Properties through Rational Design, Synthesis, and Antiviral Evaluation” (J Med Chem, 2020).

Data set [1] in a line: Solubility of compound in pH 7.4 PBS buffer at 1 mg incubated for overnight by LC-MS/MS analysis. The settings on record: in vitro. Format: physicochemical. The method in brief:
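Aqueous solubility was measured in phosphate buffer at pH 7.4 and reported in mg/mL.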

The next data set concerns the target T1, Cytochrome P450 2C8 (Homo sapiens, UniProt P10632).
T1 sequence (P10632 whole entry): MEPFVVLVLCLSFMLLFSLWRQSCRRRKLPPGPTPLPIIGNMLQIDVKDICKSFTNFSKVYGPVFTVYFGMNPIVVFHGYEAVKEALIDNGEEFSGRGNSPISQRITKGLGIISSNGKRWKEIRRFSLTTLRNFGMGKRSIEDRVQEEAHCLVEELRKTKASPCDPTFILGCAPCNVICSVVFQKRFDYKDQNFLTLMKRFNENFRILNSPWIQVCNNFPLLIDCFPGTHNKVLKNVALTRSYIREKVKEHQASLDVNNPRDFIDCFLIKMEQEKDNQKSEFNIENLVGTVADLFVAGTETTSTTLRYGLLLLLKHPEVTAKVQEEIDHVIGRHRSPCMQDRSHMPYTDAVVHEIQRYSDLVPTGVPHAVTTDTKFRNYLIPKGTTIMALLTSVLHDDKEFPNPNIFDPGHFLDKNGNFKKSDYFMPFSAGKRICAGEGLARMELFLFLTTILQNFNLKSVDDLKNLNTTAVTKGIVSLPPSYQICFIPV
In words: Inhibition of CYP2C8 in human liver microsomes using amodiaquine as substrate preincubated for 5 mins followed by NADPH addition and measured for 10 to 30 mins by LC-MS/MS analysis. Format: ADME. The method in brief:
(§1)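 Inhibition was screened in a panel of eight CYP450 isoforms, with test concentrations escalated up to 100 μM.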

The nature of data set [2]: Apparent permeability from basolateral side to apical side in human Caco2 cells at 5 uM preincubated with vals-podar for 30 mins and measured for 120 mins by LC-MS/MS analysis. Format: ADME, cell-based. The following applies: Caco-2, with valspodar (printed as vals-podar; concentration not stated). The method in brief: (§2)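 Bidirectional Caco-2 transport run with the P-gp inhibitor valspodar at 1 μM. Papp is given as ×10−6 cm/sec for each direction, and the efflux ratio is taken from B-to-A over A-to-B.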
(Caco-2 cells form a polarised layer with tight junctions and transporters.)

The nature of data set [3]: Half life in human liver microsomes at 3 uM preincubated for 3 mins followed by NADPH addition and measured up to 120 mins by LC-MS/MS analysis. Format: ADME, Microsome. The following applies: 2 h. A general note: Liver microsomes are vesicles of endoplasmic reticulum, rich in cytochrome P450 enzymes.
A short description of data set [4]: Metabolic stability in human liver microsomes assessed as parent compound remaining at 3 uM preincubated for 3 mins followed by NADPH addition and measured up to 120 mins by LC-MS/MS analysis. Format: ADME, Microsome. The settings on record: read-out: Stability.
Data set [5] is described as follows: Cytotoxicity against dog Cf2Th-CCR5 cells infected with CD4-dependent pseudovirus HIV1 ADA incubated for 48 hrs by MTS assay. In general terms: Tetrazolium dyes change colour on reduction, which living cells bring about.
Data set [6] is described as follows: Apparent permeability from apical to basolateral side in human Caco2 cells at 5 uM preincubated with vals-podar for 30 mins and measured for 120 mins by LC-MS/MS analysis. Format: ADME, cell-based. The following applies: Caco-2, with valspodar (printed as vals-podar; concentration not stated). In a few lines: as §2
Another data set has as its system TZM. Briefly: Cytotoxicity against human TZM-bl cells incubated for 3 days by MTS assay. Format: cell-based. The settings on record: 72 h.
Data set [7] is described as follows: Protein binding in human plasma at 5 uM measured for 4 hrs by LC-MS/MS analysis. Format: ADME, cell-free.
In data set [8] the target is T2, CYP3A (Homo sapiens, UniProt P08684+P20815+P24462+Q9HB55). In words: Inhibition of CYP3A in human liver microsomes using testosterone as substrate preincubated for 5 mins followed by NADPH addition and measured for 10 to 30 mins by LC-MS/MS analysis. Format: ADME. The settings on record: probe testosterone. The method in brief: as §1
For another data set, the target named is Cytochrome P450 2D6 (Homo sapiens, UniProt P10635). In words: Inhibition of CYP2D6 in human liver microsomes using bufuralol as substrate preincubated for 5 mins followed by NADPH addition and measured for 10 to 30 mins by LC-MS/MS analysis. Format: ADME. In a few lines:
as §1

A further data set addresses T3, Cytochrome P450 1A2 (Homo sapiens, UniProt P05177).
T3 sequence (P05177 whole entry): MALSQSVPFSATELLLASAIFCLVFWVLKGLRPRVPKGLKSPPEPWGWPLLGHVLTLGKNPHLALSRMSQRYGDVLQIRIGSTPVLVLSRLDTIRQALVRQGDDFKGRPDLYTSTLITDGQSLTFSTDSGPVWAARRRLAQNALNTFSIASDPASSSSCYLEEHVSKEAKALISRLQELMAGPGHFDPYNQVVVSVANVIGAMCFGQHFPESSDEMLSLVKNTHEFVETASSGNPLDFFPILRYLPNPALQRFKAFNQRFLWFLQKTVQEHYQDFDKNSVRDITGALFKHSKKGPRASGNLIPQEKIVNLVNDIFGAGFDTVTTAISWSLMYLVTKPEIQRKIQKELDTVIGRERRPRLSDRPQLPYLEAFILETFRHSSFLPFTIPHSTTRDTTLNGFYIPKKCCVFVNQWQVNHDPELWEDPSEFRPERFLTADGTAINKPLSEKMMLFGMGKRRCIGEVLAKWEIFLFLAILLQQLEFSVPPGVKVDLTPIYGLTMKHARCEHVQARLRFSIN
Briefly: Inhibition of CYP1A2 in human liver microsomes using phenacetin as substrate preincubated for 5 mins followed by NADPH addition and measured for 10 to 30 mins by LC-MS/MS analysis. Format: ADME. In a few lines:
as §1

The next data set has as its target T4, Cytochrome P450 2B6 (Homo sapiens, UniProt P20813).
T4 sequence (P20813 whole entry): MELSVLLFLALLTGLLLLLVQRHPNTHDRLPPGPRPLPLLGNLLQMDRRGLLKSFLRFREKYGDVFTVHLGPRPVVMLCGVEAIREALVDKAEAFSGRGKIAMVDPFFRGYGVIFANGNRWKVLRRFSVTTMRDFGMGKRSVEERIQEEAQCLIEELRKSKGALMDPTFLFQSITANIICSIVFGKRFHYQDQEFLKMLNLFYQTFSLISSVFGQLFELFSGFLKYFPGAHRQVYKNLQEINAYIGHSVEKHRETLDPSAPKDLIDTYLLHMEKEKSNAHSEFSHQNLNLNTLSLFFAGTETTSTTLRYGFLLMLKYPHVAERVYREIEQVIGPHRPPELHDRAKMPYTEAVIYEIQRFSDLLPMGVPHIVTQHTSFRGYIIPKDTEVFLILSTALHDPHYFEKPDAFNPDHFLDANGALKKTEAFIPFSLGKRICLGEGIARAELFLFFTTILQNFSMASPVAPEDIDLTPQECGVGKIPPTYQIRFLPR
Briefly: Inhibition of CYP2B6 in human liver microsomes using bupropion as substrate preincubated for 5 mins followed by NADPH addition and measured for 10 to 30 mins by LC-MS/MS analysis. Format: ADME. The method in brief:
as §1

In a further data set the target is Cytochrome P450 2C19 (Homo sapiens, UniProt P33261). In words: Inhibition of CYP2C19 in human liver microsomes using S-mephenytoin as substrate preincubated for 5 mins followed by NADPH addition and measured for 10 to 30 mins by LC-MS/MS analysis. Format: ADME. In a few lines:
as §1

Data set [9] addresses T2, CYP3A. Briefly: Inhibition of CYP3A in human liver microsomes using midazolam as substrate preincubated for 5 mins followed by NADPH addition and measured for 10 to 30 mins by LC-MS/MS analysis. Format: ADME. The settings on record: probe midazolam. In a few lines:
as §1

A short description of data set [10]: Apparent permeability from basolateral side to apical side in human Caco2 cells at 5 uM measured for 120 mins by LC-MS/MS analysis. Format: ADME, cell-based. The following applies: caco-2, 2 h.
Data set [11] in a line: Apparent permeability from apical to basolateral side in human Caco2 cells at 5 uM measured for 120 mins by LC-MS/MS analysis. Format: ADME, cell-based. The settings on record: caco-2, 2 h.
In the next data set the target is Cytochrome P450 2C9 (Homo sapiens, UniProt P11712). Briefly: Inhibition of CYP2C9 in human liver microsomes using diclofenac as substrate preincubated for 5 mins followed by NADPH addition and measured for 10 to 30 mins by LC-MS/MS analysis. Format: ADME. The method in brief:
as §1

The nature of data set [12]: Intrinsic clearance in human liver microsomes at 3 uM preincubated for 3 mins followed by NADPH addition and measured up to 120 mins by LC-MS/MS analysis. Format: ADME, Microsome. The settings on record: 2 h.

SMILES strings stand for the structures. In brackets after ≈: the same amount, converted by molar mass. Bounds are passed on as bounds.

Sequence of Cytochrome P450 2D6 (P10635 whole entry): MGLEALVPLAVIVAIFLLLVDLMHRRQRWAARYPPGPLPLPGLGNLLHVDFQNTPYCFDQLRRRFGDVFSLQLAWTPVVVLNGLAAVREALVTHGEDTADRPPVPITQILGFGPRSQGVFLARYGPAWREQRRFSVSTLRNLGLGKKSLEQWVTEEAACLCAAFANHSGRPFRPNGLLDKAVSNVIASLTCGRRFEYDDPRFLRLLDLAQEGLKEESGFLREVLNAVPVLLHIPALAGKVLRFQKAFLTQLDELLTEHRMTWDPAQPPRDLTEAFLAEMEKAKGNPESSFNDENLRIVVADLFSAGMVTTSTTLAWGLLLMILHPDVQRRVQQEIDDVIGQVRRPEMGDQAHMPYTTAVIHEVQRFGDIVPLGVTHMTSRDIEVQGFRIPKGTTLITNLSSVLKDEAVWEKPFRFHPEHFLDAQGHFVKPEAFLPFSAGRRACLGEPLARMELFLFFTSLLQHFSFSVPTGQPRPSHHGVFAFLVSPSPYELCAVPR
Sequence of Cytochrome P450 2C19 (P33261 whole entry): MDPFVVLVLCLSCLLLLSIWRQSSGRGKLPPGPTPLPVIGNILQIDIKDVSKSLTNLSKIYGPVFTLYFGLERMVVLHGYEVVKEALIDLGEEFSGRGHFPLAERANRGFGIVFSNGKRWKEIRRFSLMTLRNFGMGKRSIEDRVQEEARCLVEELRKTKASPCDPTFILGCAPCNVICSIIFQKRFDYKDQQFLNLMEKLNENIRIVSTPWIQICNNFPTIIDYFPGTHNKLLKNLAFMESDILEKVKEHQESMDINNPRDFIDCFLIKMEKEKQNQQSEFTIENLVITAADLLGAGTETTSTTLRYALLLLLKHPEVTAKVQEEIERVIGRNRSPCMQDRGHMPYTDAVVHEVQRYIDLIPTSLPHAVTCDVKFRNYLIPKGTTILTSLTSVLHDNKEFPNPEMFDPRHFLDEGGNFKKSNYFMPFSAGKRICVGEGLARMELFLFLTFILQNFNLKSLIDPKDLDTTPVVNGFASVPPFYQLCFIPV
Sequence of Cytochrome P450 2C9 (P11712 whole entry): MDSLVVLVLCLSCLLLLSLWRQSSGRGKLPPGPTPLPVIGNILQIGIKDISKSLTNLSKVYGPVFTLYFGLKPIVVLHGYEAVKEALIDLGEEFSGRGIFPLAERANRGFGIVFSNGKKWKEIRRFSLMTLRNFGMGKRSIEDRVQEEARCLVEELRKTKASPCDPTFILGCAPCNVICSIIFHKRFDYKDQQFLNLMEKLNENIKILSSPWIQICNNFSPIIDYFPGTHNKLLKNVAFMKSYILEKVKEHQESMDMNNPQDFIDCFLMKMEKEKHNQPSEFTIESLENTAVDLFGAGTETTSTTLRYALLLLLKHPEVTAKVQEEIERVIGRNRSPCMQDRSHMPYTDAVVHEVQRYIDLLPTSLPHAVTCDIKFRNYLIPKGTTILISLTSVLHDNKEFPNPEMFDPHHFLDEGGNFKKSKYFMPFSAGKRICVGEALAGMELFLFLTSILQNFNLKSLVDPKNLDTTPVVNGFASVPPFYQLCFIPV

By solubility is commonly meant the dissolved amount per volume that the medium holds. A higher solubility goes with much dissolved substance. What is called IC50 is the midpoint of a concentration-inhibition curve. Read a high IC50 as weaker potency. The Papp B→A is how fast a substance crosses the layer from the basolateral side. One may read the Papp A→B as the apparent permeability from the apical to the basolateral side of a cell layer. In general, CC50 refers to the concentration at which the toxic effect on the cells reaches its halfway point. Low values mean harm at low concentration, high ones better tolerance by the cells. By Papp is commonly meant a coefficient for how fast a substance crosses the barrier. In [1], `Cc1cc(-c2ccc(C(F)(F)F)cn2)[nH]c1C(=O)N[C@@H](CN)c1ncc(CO)s1` gave a solubility of 734 µg/mL (≈ 1730 µM). For the same molecule, the IC50 was over 100 µM on Cytochrome P450 2C8; over 62.2 µM at CYP3A [8]; over 100 µM at Cytochrome P450 2D6; 70.1 µM at Cytochrome P450 1A2; 85.4 µM on Cytochrome P450 2B6; over 100 µM at Cytochrome P450 2C19. For the same molecule, the half-maximal inhibitory concentration (IC50) against CYP3A [9] and against Cytochrome P450 2C9 was over 100 µM in each case. Also, the Papp B→A at 2 h, 5 µM in [2] came to 10.5 ×10⁻⁶ cm/s. The same molecule showed a t1/2 in data set [3] of over 2 h. In addition, the remaining at 2 h, 3 µM in [4] amounted to 93.5%. Moreover, the Activity entry in data set [5] is on record as “Non-Toxic”. For the same molecule, the Papp A→B at 2 h, 5 µM in [6] came to 14 ×10⁻⁶ cm/s. In addition, the midpoint of cytotoxicity in the data set with TZM, the CC50, lay at 109 µM. In addition, the PPB in [7] is given as 99.2%. Further, the apparent permeability coefficient (Papp) in data set [10] is on record as 20.3 ×10⁻⁶ cm/s; in data set [11], 6.51 ×10⁻⁶ cm/s. In data set [12], this molecule came in with a CLH of under 11.6 µL/min/mg.
